Laboratory results: ChEMBL document CHEMBL3745670, “Synthesis and biological evaluation of novel lipoamino acid derivatives” (Bioorg Med Chem Lett, 2016)
Converted amounts (≈) assume the structure as drawn.

How the values were obtained:
[1] = system: Micrococcus luteus; experiment: Antibacterial activity against Micrococcus luteus MTCC 2470 after 24 hrs by well diffusion assay; type: functional; conditions: MTCC 2470, 24 h
[2] = system: Staphylococcus aureus; experiment: Antibacterial activity against Staphylococcus aureus MTCC 96 after 24 hrs by well diffusion assay; type: functional; conditions: MTCC 96, 24 h
[3] = system: Staphylococcus aureus; experiment: Antibacterial activity against Staphylococcus aureus MLS-16 MTCC 2940 after 24 hrs by well diffusion assay; type: functional; conditions: MLS-16 MTCC 2940, 24 h
[4] = system: Candida albicans; experiment: Antifungal activity against Candida albicans MTCC 3017 after 24 hrs by well diffusion assay; type: functional; conditions: MTCC 3017, 24 h
How it was run: (§1)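 Well diffusion screen against Candida and related fungal strains. Read-out is MIC in µg/mL, with miconazole as the reference drug.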

[5] = system: Bacillus subtilis; experiment: Antibacterial activity against Bacillus subtilis MTCC 121 after 24 hrs by well diffusion assay; type: functional; conditions: MTCC 121, 24 h
[6] = system: Escherichia coli; experiment: Antibacterial activity against Escherichia coli MTCC 739 after 24 hrs by well diffusion assay; type: functional; conditions: MTCC 739, 24 h
[7] = system: Raoultella planticola; experiment: Antibacterial activity against Klebsiella planticola MTCC 530 after 24 hrs by well diffusion assay; type: functional; conditions: MTCC 530, 24 h
[8] = system: Pseudomonas aeruginosa; experiment: Antibacterial activity against Pseudomonas aeruginosa MTCC 2453 after 24 hrs by well diffusion assay; type: functional; conditions: MTCC 2453, 24 h
[9] = system: Micrococcus luteus; experiment: Bactericidal activity against Micrococcus luteus MTCC 2470 after 24 hrs; type: functional; conditions: MTCC 2470, 24 h
How it was run: (§2)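 Minimum bactericidal concentration was determined on four Gram-positive strains, for the compounds active in the preliminary antibacterial screen.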

[10] = system: Staphylococcus aureus; experiment: Bactericidal activity against Staphylococcus aureus MTCC 96 after 24 hrs; type: functional; conditions: MTCC 96, 24 h; how it was run: as §2
[11] = system: Staphylococcus aureus; experiment: Bactericidal activity against Staphylococcus aureus MLS-16 MTCC 2940 after 24 hrs; type: functional; conditions: MLS-16 MTCC 2940, 24 h; how it was run: as §2
[12] = system: Bacillus subtilis; experiment: Bactericidal activity against Bacillus subtilis MTCC 121 after 24 hrs by well diffusion assay; type: functional; conditions: MTCC 121, 24 h; how it was run: as §2
[13] = system: Micrococcus luteus; experiment: Antibiofilm activity against Micrococcus luteus MTCC 2470 after 24 hrs by crystal violet staining based method; type: functional, organism-based; conditions: MTCC 2470, 24 h
How it was run: (§3)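 Biofilm inhibition was tested on the four Gram-positive strains, using crystal violet staining.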

[14] = system: Staphylococcus aureus; experiment: Antibiofilm activity against Staphylococcus aureus MTCC 96 after 24 hrs by crystal violet staining based method; type: functional, organism-based; conditions: MTCC 96, 24 h; how it was run: as §3
[15] = system: Staphylococcus aureus; experiment: Antibiofilm activity against Staphylococcus aureus MLS-16 MTCC 2940 after 24 hrs by crystal violet staining based method; type: functional, organism-based; conditions: MLS-16 MTCC 2940, 24 h; how it was run: as §3
[16] = system: Bacillus subtilis; experiment: Antibiofilm activity against Bacillus subtilis MTCC 121 after 24 hrs by well diffusion assay by crystal violet staining based method; type: functional, organism-based; conditions: MTCC 121, 24 h; how it was run: as §3
[17] = system: Candida albicans; experiment: Antifungal activity against Candida albicans MTCC 183 after 24 hrs by well diffusion assay; type: functional; conditions: MTCC 183, 24 h; how it was run: as §1
[18] = system: Candida albicans; experiment: Antifungal activity against Candida albicans MTCC 227 after 24 hrs by well diffusion assay; type: functional; conditions: MTCC 227, 24 h; how it was run: as §1
[19] = system: Candida albicans; experiment: Antifungal activity against Candida albicans MTCC 854 after 24 hrs by well diffusion assay; type: functional; conditions: MTCC 854, 24 h; how it was run: as §1
[20] = system: Candida albicans; experiment: Antifungal activity against Candida albicans MTCC 1637 after 24 hrs by well diffusion assay; type: functional; conditions: MTCC 1637, 24 h; how it was run: as §1
[21] = system: Candida albicans; experiment: Antifungal activity against Candida albicans MTCC 3018 after 24 hrs by well diffusion assay; type: functional; conditions: MTCC 3018, 24 h; how it was run: as §1
[22] = system: Candida albicans; experiment: Antifungal activity against Candida albicans MTCC 3958 after 24 hrs by well diffusion assay; type: functional; conditions: MTCC 3958, 24 h; how it was run: as §1
[23] = system: Candida albicans; experiment: Antifungal activity against Candida albicans MTCC 4748 after 24 hrs by well diffusion assay; type: functional; conditions: MTCC 4748, 24 h; how it was run: as §1
[24] = system: Candida albicans; experiment: Antifungal activity against Candida albicans MTCC 7315 after 24 hrs by well diffusion assay; type: functional; conditions: MTCC 7315, 24 h; how it was run: as §1
[25] = system: Candida parapsilosis; experiment: Antifungal activity against Candida parapsilosis MTCC 1744 after 24 hrs by well diffusion assay; type: functional; conditions: Lodderomyces parapsilosis, MTCC 1744, 24 h; how it was run: as §1
[26] = system: [Candida] aaseri; experiment: Antifungal activity against Candida aaseri MTCC 1962 after 24 hrs by well diffusion assay; type: functional; conditions: Yamadazyma aaseri, MTCC 1962, 24 h; how it was run: as §1
[27] = system: Nakaseomyces glabratus; experiment: Antifungal activity against Candida glabrata MTCC 3019 after 24 hrs by well diffusion assay; type: functional; conditions: MTCC 3019, 24 h; how it was run: as §1
[28] = system: Pichia kudriavzevii; experiment: Antifungal activity against Pichia kudriavzevii MTCC 3020 after 24 hrs by well diffusion assay; type: functional; conditions: MTCC 3020, 24 h; how it was run: as §1
[29] = system: Pichia sporocuriosa; experiment: Antifungal activity against Issatchenkia hanoiensis MTCC 4755 after 24 hrs by well diffusion assay; type: functional; conditions: MTCC 4755, 24 h; how it was run: as §1
[30] = Cytotoxicity against human DU145 cells by MTT assay; type: functional, cell-based; conditions: DU-145
[31] = system: HepG2; experiment: Cytotoxicity against human HepG2 cells by MTT assay; type: functional, cell-based
[32] = Cytotoxicity against human SKOV3 cells by MTT assay; type: functional, cell-based; conditions: SK-OV-3
[33] = system: MDA-MB-231; experiment: Cytotoxicity against human MDA-MB-231 cells by MTT assay; type: functional, cell-based
[34] = system: Candida parapsilosis; experiment: Inhibition of ergosterol biosynthesis in Candida parapsilosis MTCC 1744 assessed as mean ergosterol content at 2 ug/ml after 20 hrs by spectrophotometric analysis (Rvb=1.62 +/- 0.08 ug/ml); type: functional
[35] = system: Candida parapsilosis; experiment: Inhibition of ergosterol biosynthesis in Candida parapsilosis MTCC 1744 assessed as mean ergosterol content at 4 ug/ml after 20 hrs by spectrophotometric analysis (Rvb=1.62 +/- 0.08 ug/ml); type: functional
[36] = system: Candida parapsilosis; experiment: Inhibition of ergosterol biosynthesis in Candida parapsilosis MTCC 1744 assessed as mean ergosterol content at 8 ug/ml after 20 hrs by spectrophotometric analysis (Rvb=1.62 +/- 0.08 ug/ml); type: functional
[37] = system: Candida parapsilosis; experiment: Inhibition of ergosterol biosynthesis in Candida parapsilosis MTCC 1744 assessed as mean ergosterol content at 16 ug/ml after 20 hrs by spectrophotometric analysis (Rvb=1.62 +/- 0.08 ug/ml); type: functional

In the case of `CCCCCCCCC(CCCCCCCCC(=O)OC)SCC(=O)N[C@@H](C)C(=O)OC` (stereo not given in full), the MIC [1] is reported as 7.8 µg/mL (≈ 16.5 µM), the MIC [2] is reported as 15.6 µg/mL (≈ 32.9 µM) and the MIC [3] is reported as 7.8 µg/mL (≈ 16.5 µM). It also gave an MIC [4] of 7.8 µg/mL (≈ 16.5 µM), an MIC [5] of 3.9 µg/mL (≈ 8.23 µM) and an MIC [6] greater than 125 µg/mL. The MIC [7] was greater than 125 µg/mL, the MIC [8] was greater than 125 µg/mL and the MBC [9] was 7.8 µg/mL (≈ 16.5 µM). The MBC [10] was 31.2 µg/mL (≈ 65.9 µM), the MBC [11] was 15.6 µg/mL (≈ 32.9 µM) and the MBC [12] was 7.8 µg/mL (≈ 16.5 µM). For the same compound, the IC50 [13] was 4.1 µM, the IC50 [14] was 9.3 µM and the IC50 [15] was 3.2 µM. The IC50 [16] was 2.8 µM, the MFC [17] was 15.6 µg/mL (≈ 32.9 µM) and the MIC [17] was 7.8 µg/mL (≈ 16.5 µM). For the same compound, the MFC [18] was 31.2 µg/mL (≈ 65.9 µM), the MIC [18] was 15.6 µg/mL (≈ 32.9 µM) and the MFC [19] was 62.5 µg/mL (≈ 132 µM). For the same compound, the MIC [19] was 31.2 µg/mL (≈ 65.9 µM), the MFC [20] was 31.2 µg/mL (≈ 65.9 µM) and the MIC [20] was 31.2 µg/mL (≈ 65.9 µM). It also gave an MFC [21] of 31.2 µg/mL (≈ 65.9 µM), an MIC [21] of 15.6 µg/mL (≈ 32.9 µM) and an MFC [22] of 15.6 µg/mL (≈ 32.9 µM). The MIC [22] was 7.8 µg/mL (≈ 16.5 µM), the MFC [23] was 15.6 µg/mL (≈ 32.9 µM) and the MIC [23] was 15.6 µg/mL (≈ 32.9 µM). It also gave an MFC [24] of 31.2 µg/mL (≈ 65.9 µM), an MIC [24] of 15.6 µg/mL (≈ 32.9 µM) and an MFC [25] of 7.8 µg/mL (≈ 16.5 µM). The MIC [25] was 7.8 µg/mL (≈ 16.5 µM), the MFC [26] was 31.2 µg/mL (≈ 65.9 µM) and the MIC [26] was 15.6 µg/mL (≈ 32.9 µM). The MFC [27] was 31.2 µg/mL (≈ 65.9 µM), the MIC [27] was 31.2 µg/mL (≈ 65.9 µM) and the MFC [28] was 15.6 µg/mL (≈ 32.9 µM). It also gave an MIC [28] of 15.6 µg/mL (≈ 32.9 µM), an MFC [29] of 31.2 µg/mL (≈ 65.9 µM) and an MIC [29] of 15.6 µg/mL (≈ 32.9 µM). For the same compound, the IC50 [30] was 154 µM, the IC50 [31] was 102 µM and the IC50 [32] was 114 µM. It also gave an IC50 [33] of 98.7 µM, an Activity [34] of 1.41 µg/mL and an Activity [35] of 0.63 µg/mL. The Activity [36] was 0.38 µg/mL and the Activity [37] was 0.11 µg/mL.
